In ChEMBL document CHEMBL1135138, “2-Aminothiazoles: a new class of agonist allosteric enhancers of A(1) adenosine receptors” (Bioorg Med Chem Lett, 2002):
Activity calls are given as the source filed them. The rule behind the calls is not given here.

Tests used:
Adenosine receptor A1 = target: T1, Adenosine receptor A1 (Homo sapiens, UniProt P30542); test: Effective concentration against Adenosine A1 receptor
T1 sequence (P30542 whole entry): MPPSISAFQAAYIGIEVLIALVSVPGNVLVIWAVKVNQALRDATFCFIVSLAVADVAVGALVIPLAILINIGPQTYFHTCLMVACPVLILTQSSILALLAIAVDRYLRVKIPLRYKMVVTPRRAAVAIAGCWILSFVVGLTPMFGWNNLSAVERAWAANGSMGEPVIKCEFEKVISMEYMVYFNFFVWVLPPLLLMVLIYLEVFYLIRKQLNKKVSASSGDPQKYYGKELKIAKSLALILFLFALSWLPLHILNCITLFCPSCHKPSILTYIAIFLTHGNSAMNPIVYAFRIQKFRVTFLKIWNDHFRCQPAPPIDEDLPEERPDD

[1] = target: T2, Adenosine receptor A1 (Homo sapiens) (UniProt P30542); test: AE activity is the ratio of specific binding at the end of dissociation to specific binding at the end of 120 min of equilibration at 50 uM concentration to Adenosine A1 receptor
T2 sequence (whole entry): T1 sequence (P30542 whole entry)
Method in brief: (§1)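 Test agent from DMSO stock was added for 5 min. Dissociation was started with 8-CPT plus GTPγS and stopped after 10 min by glass-fibre filtration. Nonspecific binding (8-CPT/GTPγS, no agent) was subtracted. % = specific binding after dissociation ÷ after equilibration. Means of 2–3 experiments ±SEM.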

[2] = target: T2, Adenosine receptor A1 (Homo sapiens); test: AE activity is the ratio of specific binding at the end of dissociation to specific binding at the end of 120 min of equilibration at 5 uM concentration to Adenosine A1 receptor; method in brief: as §1
[3] = target: T2, Adenosine receptor A1 (Homo sapiens); test: AE activity is the ratio of specific binding at the end of dissociation to specific binding at the end of 120 min of equilibration at 50 uM concentration to Adenosine A1 receptor; not significantly active; method in brief: as §1
[4] = target: T3, Adenosine receptor A3 (Homo sapiens) (UniProt P0DMS8); test: Percent allosteric enhancer (AE) activity from ratio of specific binding to Adenosine A3 receptor at end of dissociation to that of 120 min of equilibration
T3 sequence (whole entry): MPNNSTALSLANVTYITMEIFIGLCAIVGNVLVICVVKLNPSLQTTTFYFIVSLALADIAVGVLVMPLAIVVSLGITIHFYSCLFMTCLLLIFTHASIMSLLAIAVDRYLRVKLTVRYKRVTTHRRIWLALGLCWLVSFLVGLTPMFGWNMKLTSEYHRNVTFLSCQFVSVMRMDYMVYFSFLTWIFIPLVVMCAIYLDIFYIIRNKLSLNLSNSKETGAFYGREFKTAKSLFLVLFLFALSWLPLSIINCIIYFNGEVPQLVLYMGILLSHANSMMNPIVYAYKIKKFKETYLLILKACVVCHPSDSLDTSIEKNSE

[5] = target: Adenosine receptor A2a (Homo sapiens) (UniProt P29274); test: Percent allosteric enhancer (AE) activity from ratio of specific binding to Adenosine A2A receptor at end of dissociation to that of 120 min of equilibration
[6] = target: T2, Adenosine receptor A1 (Homo sapiens); test: AE activity is the ratio of specific binding at the end of dissociation to specific binding at the end of 120 min of equilibration at 5 uM concentration to Adenosine A1 receptor; not significantly active; method in brief: as §1

Adenosine receptor A2a (Homo sapiens), sequence (P29274 whole entry): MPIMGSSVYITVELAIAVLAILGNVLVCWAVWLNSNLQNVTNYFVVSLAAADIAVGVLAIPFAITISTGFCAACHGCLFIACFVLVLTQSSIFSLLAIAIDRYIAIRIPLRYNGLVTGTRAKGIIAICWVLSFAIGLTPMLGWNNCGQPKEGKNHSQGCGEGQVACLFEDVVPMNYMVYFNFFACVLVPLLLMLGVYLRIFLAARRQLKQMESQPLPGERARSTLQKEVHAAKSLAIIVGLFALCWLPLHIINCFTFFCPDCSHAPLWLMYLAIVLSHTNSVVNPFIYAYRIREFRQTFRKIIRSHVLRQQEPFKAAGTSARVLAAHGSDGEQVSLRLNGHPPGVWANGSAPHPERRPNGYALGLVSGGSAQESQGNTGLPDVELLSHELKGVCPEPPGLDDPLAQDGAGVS

Cc1ccc2c(c1)-c1nc(N)sc1C2
EC50 (Adenosine receptor A1): 4.2 µM | AE activity [1]: 72%

Nc1nc2c(s1)CCc1cc(OC(=O)c3ccccc3)ccc1-2
AE activity [2]: 54%

Nc1nc2c(s1)CCCC2
AE activity [1]: 19%

Nc1nc2c(s1)-c1ccccc1CC2
AE activity [3]: inactive

COc1cc2c(c(OC)c1OC)-c1nc(N)sc1C2
AE activity [1]: 24%

Cc1cccc2c1Cc1sc(N)nc1-2
AE activity [1]: 81%

CCCCCOc1ccc2c(c1)CCc1sc(N)nc1-2
AE activity [2]: 41%

COc1ccc2c(c1)CCc1sc(N)nc1-2
AE activity [4]: 8% | AE activity [5]: 18% | AE activity [1]: 78%

CCCCCCCCOc1ccc2c(c1)CCc1sc(N)nc1-2
AE activity [2]: 45%

CC(=O)Oc1ccc2c(c1)CCc1sc(N)nc1-2
AE activity [4]: 30% | AE activity [5]: 24% | AE activity [1]: 95%

Nc1nc2c(s1)-c1ccccc1C2
AE activity [3]: inactive

Nc1nc2c(s1)CCc1ccccc1-2
EC50 (Adenosine receptor A1): 17 µM | AE activity [1]: 80%

COc1cc2c(cc1OC)-c1nc(N)sc1C2
AE activity [4]: 29% | AE activity [5]: 36% | AE activity [1]: 78%

Nc1nc2c(s1)Cc1c(OC(=O)C3CCCCC3)cccc1-2
AE activity [3]: inactive

COc1cc2c(c(OC)c1OC)Cc1sc(N)nc1-2
EC50 (Adenosine receptor A1): 17 µM | AE activity [2]: 60%

Nc1nc2c(s1)Cc1c(OC(=O)C3CCCC3)cccc1-2
EC50 (Adenosine receptor A1): 4.5 µM | AE activity [1]: 85%

Nc1nc2c(s1)CCCCC2
AE activity [3]: inactive

Nc1nc2c(s1)COc1ccccc1-2
AE activity [1]: 62%

Nc1nc2c(s1)Cc1cc(Br)ccc1-2
AE activity [3]: inactive

COc1ccc2c(c1)Cc1sc(N)nc1-2
EC50 (Adenosine receptor A1): 50 µM | AE activity [1]: 66%

Nc1nc2c(s1)CCCc1ccccc1-2
AE activity [3]: inactive

Nc1nc2c(s1)Cc1ccccc1-2
EC50 (Adenosine receptor A1): 38 µM | AE activity [1]: 91%

Nc1nc2c(s1)CCc1cc(OC3C=CC=C3)ccc1-2
AE activity [6]: inactive

CC(=O)Oc1cccc2c1Cc1sc(N)nc1-2
AE activity [4]: 22% | AE activity [5]: 19% | AE activity [2]: 74%
